{"source": "ChEMBL document CHEMBL3244105", "about": "“Antiparasitic agents. 3. Synthesis and anthelmintic activities of novel 2-pyridinyl-5-isothiocyanatobenzimidazoles” (1979)", "key": {"[1]": {"test_system": "Heligmosomoides polygyrus", "experiment": "Nematocidal activity against Nematospiroides dubius infected in CF1 mouse assessed as clearance of worm burden at 0.2% dosed through diet for 4 days dosed 16 days post infection by press-plate technique", "assay_type": "functional", "summary_of_the_method": "(§1)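 Primary oral mouse screen. Compound was given mixed in the diet. Tapeworm (taeniacidal) and N. dubius nematode activity were each scored as percent clearance of worms.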"}, "Rodentolepis nana [2]": {"test_system": "Rodentolepis nana", "experiment": "Anthelmintic activity against Hymenolepis nana infected in CF1 mouse assessed as clearance of worm burden assessed as clearance of worm burden at 0.2% dosed through diet for 4 days dosed 16 days post infection by press-plate technique", "assay_type": "functional", "summary_of_the_method": "as §1"}, "[3]": {"test_system": "gastrointestinal nematodes (Ovis aries)", "experiment": "Anthelmintic activity against gastrointestinal nematodes infected in sheep assessed as reduction of fecal egg count at 50 mg/kg, po measured up to 7 days relative to control", "parameters": "scale not given: the % may be the effect or the level left"}, "Moniezia": {"test_system": "Moniezia", "experiment": "Anthelmintic activity against Moniezia sp. infected in sheep assessed as reduction of fecal egg count", "assay_type": "functional"}, "Taenia pisiformis": {"test_system": "Taenia pisiformis", "experiment": "Anthelmintic activity against Taenia pisiformis infected in dog assessed as reduction of fecal egg count", "assay_type": "functional, organism-based"}, "[4]": {"test_system": "gastrointestinal nematodes (Ovis aries)", "experiment": "Anthelmintic activity against gastrointestinal nematodes infected in sheep assessed as reduction of fecal egg count at 43 mg/kg, po measured up to 7 days relative to control", "parameters": "scale not given: the % may be the effect or the level left"}, "[5]": {"test_system": "gastrointestinal nematodes (Ovis aries)", "experiment": "Anthelmintic activity against gastrointestinal nematodes infected in sheep assessed as reduction of fecal egg count at 200 mg/kg, po measured up to 7 days relative to control", "parameters": "scale not given: the % may be the effect or the level left"}, "Rodentolepis nana [6]": {"test_system": "Rodentolepis nana", "experiment": "Anthelmintic activity against Hymenolepis nana infected in CF1 mouse assessed as clearance of worm burden at 0.03% dosed through diet for 4 days dosed 16 days post infection by press-plate technique", "assay_type": "functional, organism-based", "summary_of_the_method": "as §1"}, "[7]": {"test_system": "Heligmosomoides polygyrus", "experiment": "Nematocidal activity against Nematospiroides dubius infected in CF1 mouse assessed as clearance of worm burden at 0.03% dosed through diet for 4 days dosed 16 days post infection by press-plate technique", "assay_type": "functional, organism-based", "summary_of_the_method": "as §1"}, "[8]": {"test_system": "gastrointestinal nematodes (Ovis aries)", "experiment": "Anthelmintic activity against gastrointestinal nematodes infected in sheep assessed as reduction of fecal egg count at 25 mg/kg, po measured up to 7 days relative to control", "parameters": "scale not given: the % may be the effect or the level left"}}, "note": "Activity calls are given as the source filed them. The calls are words filed in the database; no cut-off is given here."}
{"smiles": "Cc1ccnc(-c2nc3cc(N=C=S)ccc3[nH]2)c1", "values": [{"measurement": "Activity", "setting": "[1]", "value": "inactive"}, {"measurement": "Activity", "setting": "Rodentolepis nana [2]", "value": 25, "unit": "%"}, {"measurement": "Activity", "setting": "[3]", "value": 0, "unit": "%"}]}
{"smiles": "S=C=Nc1ccc2[nH]c(-c3ccccn3)nc2c1", "note": "[listing 1 of 2 here]", "values": [{"measurement": "Activity", "setting": "[1]", "value": "inactive"}, {"measurement": "Activity", "setting": "Moniezia", "value": "inactive"}, {"measurement": "Activity", "setting": "Taenia pisiformis", "value": "inactive"}]}
{"smiles": "Cc1cccc(-c2nc3cc(N=C=S)ccc3[nH]2)n1", "values": [{"measurement": "Activity", "setting": "[1]", "value": "inactive"}, {"measurement": "Activity", "setting": "Rodentolepis nana [2]", "value": 75, "unit": "%"}, {"measurement": "Activity", "setting": "[3]", "value": 52, "unit": "%"}]}
{"smiles": "c1ccc(-c2nc3ccccc3[nH]2)cc1", "values": [{"measurement": "Activity", "setting": "[1]", "value": "inactive"}, {"measurement": "Activity", "setting": "Rodentolepis nana [2]", "value": 25, "unit": "%"}, {"measurement": "Activity", "setting": "[3]", "value": 17, "unit": "%"}]}
{"smiles": "S=C=Nc1ccc2[nH]c(-c3cscn3)nc2c1", "values": [{"measurement": "Activity", "setting": "[1]", "value": 90, "unit": "%"}, {"measurement": "Activity", "setting": "Rodentolepis nana [2]", "value": 100, "unit": "%"}]}
{"smiles": "Cn1c(-c2cccc[n+]2C)nc2cc(N=C=S)ccc21.[I-]", "values": [{"measurement": "Activity", "setting": "[1]", "value": "inactive"}, {"measurement": "Activity", "setting": "Rodentolepis nana [2]", "value": 0, "unit": "%"}]}
{"smiles": "S=C=Nc1cccc2[nH]c(-c3ccccn3)nc12", "values": [{"measurement": "Activity", "setting": "[1]", "value": "inactive"}, {"measurement": "Activity", "setting": "Rodentolepis nana [2]", "value": 25, "unit": "%"}, {"measurement": "Activity", "setting": "[3]", "value": 83, "unit": "%"}]}
{"smiles": "c1ccc(-c2nc3ccccc3[nH]2)nc1", "values": [{"measurement": "Activity", "setting": "[1]", "value": "inactive"}, {"measurement": "Activity", "setting": "Rodentolepis nana [2]", "value": 0, "unit": "%"}, {"measurement": "Activity", "setting": "[3]", "value": 28, "unit": "%"}]}
{"smiles": "COc1ccnc(-c2nc3cc(N=C=S)ccc3[nH]2)c1", "values": [{"measurement": "Activity", "setting": "[1]", "value": "inactive"}, {"measurement": "Activity", "setting": "Rodentolepis nana [2]", "value": 75, "unit": "%"}, {"measurement": "Activity", "setting": "[3]", "value": 0, "unit": "%"}]}
{"smiles": "[O-][n+]1ccccc1-c1nc2cc(N=C=S)ccc2[nH]1", "values": [{"measurement": "Activity", "setting": "[1]", "value": "inactive"}, {"measurement": "Activity", "setting": "Rodentolepis nana [2]", "value": 100, "unit": "%"}, {"measurement": "Activity", "setting": "[4]", "value": 9, "unit": "%"}]}
{"smiles": "S=C=Nc1ccc2[nH]c(-c3cccnc3)nc2c1", "values": [{"measurement": "Activity", "setting": "[1]", "value": "inactive"}, {"measurement": "Activity", "setting": "Rodentolepis nana [2]", "value": 100, "unit": "%"}, {"measurement": "Activity", "setting": "[5]", "value": 71, "unit": "%"}]}
{"smiles": "CCCCc1ccc2[nH]c(NC(=O)OC)nc2c1", "values": [{"measurement": "Activity", "setting": "Rodentolepis nana [6]", "value": "Active"}, {"measurement": "Activity", "setting": "[7]", "value": "Active"}]}
{"smiles": "S=C=Nc1ccc2[nH]c(-c3ccccc3)nc2c1", "values": [{"measurement": "Activity", "setting": "[1]", "value": "inactive"}, {"measurement": "Activity", "setting": "Rodentolepis nana [2]", "value": 100, "unit": "%"}, {"measurement": "Activity", "setting": "[3]", "value": 0, "unit": "%"}]}
{"smiles": "S=C=Nc1cc2nc(-c3ccccn3)[nH]c2cc1Cl", "values": [{"measurement": "Activity", "setting": "[1]", "value": "inactive"}, {"measurement": "Activity", "setting": "Rodentolepis nana [2]", "value": 50, "unit": "%"}, {"measurement": "Activity", "setting": "[3]", "value": 15, "unit": "%"}]}
{"smiles": "S=C=Nc1ccc2[nH]c(-c3ccccn3)nc2c1", "note": "[listing 2 of 2 here]", "values": [{"measurement": "Activity", "setting": "[8]", "value": 11, "unit": "%"}, {"measurement": "Activity", "setting": "Rodentolepis nana [2]", "value": 100, "unit": "%"}, {"measurement": "Activity", "setting": "[3]", "value": 100, "unit": "%"}, {"measurement": "Activity", "setting": "[5]", "value": 100, "unit": "%"}]}
{"smiles": "S=C=Nc1ccc2[nH]c(-c3cc(Cl)ccn3)nc2c1", "values": [{"measurement": "Activity", "setting": "[1]", "value": "inactive"}, {"measurement": "Activity", "setting": "Rodentolepis nana [2]", "value": 75, "unit": "%"}, {"measurement": "Activity", "setting": "[3]", "value": 0, "unit": "%"}]}
{"smiles": "Cc1ccc(S(=O)(=O)O)cc1.S=C=Nc1ccc2[nH]c(-c3ccccn3)nc2c1", "values": [{"measurement": "Activity", "setting": "Rodentolepis nana [2]", "value": 100, "unit": "%"}, {"measurement": "Activity", "setting": "[3]", "value": 0, "unit": "%"}]}
{"smiles": "S=C=Nc1ccc2[nH]c(-c3ccncc3)nc2c1", "values": [{"measurement": "Activity", "setting": "[1]", "value": "inactive"}, {"measurement": "Activity", "setting": "Rodentolepis nana [2]", "value": 0, "unit": "%"}, {"measurement": "Activity", "setting": "[3]", "value": 0, "unit": "%"}]}
{"smiles": "S=C=Nc1ccnc(-c2nc3ccccc3[nH]2)c1", "values": [{"measurement": "Activity", "setting": "[1]", "value": "inactive"}, {"measurement": "Activity", "setting": "Rodentolepis nana [2]", "value": 50, "unit": "%"}, {"measurement": "Activity", "setting": "[3]", "value": 0, "unit": "%"}]}
{"smiles": "Cl.S=C=Nc1ccc2[nH]c(-c3ccccn3)nc2c1", "values": [{"measurement": "Activity", "setting": "Rodentolepis nana [2]", "value": 75, "unit": "%"}, {"measurement": "Activity", "setting": "[3]", "value": 95, "unit": "%"}]}
{"smiles": "S=C=Nc1ccnc(-c2nc3cc(N=C=S)ccc3[nH]2)c1", "values": [{"measurement": "Activity", "setting": "[1]", "value": "inactive"}, {"measurement": "Activity", "setting": "Rodentolepis nana [2]", "value": 0, "unit": "%"}, {"measurement": "Activity", "setting": "[3]", "value": 0, "unit": "%"}]}
